From ChEMBL document CHEMBL1138115, “The synthesis and aqueous superoxide anion scavenging of water-dispersible lutein esters” (2006)
Where a name gives a salt, the structure may show the parent alone.

What was measured:
Format in all cases: functional
Settings in all cases: Homo sapiens
PMNL [1] = assay: Inhibition of Superoxide radical scavenging activity in water at 5.0 mM in PMA-stimulated PMN
How it was run: (§1)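 Human PMNs were isolated by Percoll gradient (density 1.080 g/mL) from fresh venous blood of a single volunteer and suspended in PAG-CM buffer (PIPES pH 7.4, HSA, glucose, 1 mM CaCl2/MgCl2). 1 × 10⁶ cells were preincubated 5 min with compound in water or 40% EtOH, then stimulated with PMA (1 ng/mL). Superoxide was spin-trapped with DEPMPO (10 mM) and read by X-band EPR. Results are mean % signal inhibition, N=3 per formulation except one N=1.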

PMNL [2] = assay: Inhibition of Superoxide radical scavenging activity in 40% EtOH at 0.1 mM in PMA-stimulated PMN; how it was run: as §1
PMNL [3] = assay: Inhibition of Superoxide radical scavenging activity in water at 3.0 mM in PMA-stimulated PMN; how it was run: as §1
PMNL [4] = assay: Inhibition of Superoxide radical scavenging activity in water at 1.0 mM in PMA-stimulated PMN; how it was run: as §1
PMNL [5] = assay: Inhibition of Superoxide radical scavenging activity in water at 0.1 mM in PMA-stimulated PMN; how it was run: as §1

Row | Compound | inhibition at 5000 µM (PMNL [1]) [%] | inhibition at 100 µM (PMNL [2]) [%] | inhibition at 3000 µM (PMNL [3]) [%] | inhibition at 1000 µM (PMNL [4]) [%] | inhibition at 100 µM (PMNL [5]) [%]
1 | CC1=CC(OP(=O)(O)O)CC(C)(C)C1/C=C/C(C)=C/C=C/C(C)=C/C=C/C=C(C)/C=C/C=C(C)/C=C/C1=C(C)CC(OP(=O)(O)O)CC1(C)C (stereo not given) [LUTEIN DIPHOSPHATE SODIUM SALT] | 91 | 18 | 72.3 | 9.3 | 0
2 | CC1=CC(OC(=O)CCC(=O)O)CC(C)(C)C1/C=C/C(C)=C/C=C/C(C)=C/C=C/C=C(C)/C=C/C=C(C)/C=C/C1=C(C)CC(OC(=O)CCC(=O)O)CC1(C)C (stereo not given) [LUTEIN DISUCCINATE SODIUM SALT] | 74.7 | 5 | 61.7 | 13 | 0
